The source of these data is ChEMBL document CHEMBL1139904, “2-hydroxy-N-arylbenzenesulfonamides as ATP-citrate lyase inhibitors” (Bioorg Med Chem Lett, 2007).

One series has as its target T1, ATP-citrate synthase (Homo sapiens, UniProt P53396).
T1 sequence (P53396 whole entry): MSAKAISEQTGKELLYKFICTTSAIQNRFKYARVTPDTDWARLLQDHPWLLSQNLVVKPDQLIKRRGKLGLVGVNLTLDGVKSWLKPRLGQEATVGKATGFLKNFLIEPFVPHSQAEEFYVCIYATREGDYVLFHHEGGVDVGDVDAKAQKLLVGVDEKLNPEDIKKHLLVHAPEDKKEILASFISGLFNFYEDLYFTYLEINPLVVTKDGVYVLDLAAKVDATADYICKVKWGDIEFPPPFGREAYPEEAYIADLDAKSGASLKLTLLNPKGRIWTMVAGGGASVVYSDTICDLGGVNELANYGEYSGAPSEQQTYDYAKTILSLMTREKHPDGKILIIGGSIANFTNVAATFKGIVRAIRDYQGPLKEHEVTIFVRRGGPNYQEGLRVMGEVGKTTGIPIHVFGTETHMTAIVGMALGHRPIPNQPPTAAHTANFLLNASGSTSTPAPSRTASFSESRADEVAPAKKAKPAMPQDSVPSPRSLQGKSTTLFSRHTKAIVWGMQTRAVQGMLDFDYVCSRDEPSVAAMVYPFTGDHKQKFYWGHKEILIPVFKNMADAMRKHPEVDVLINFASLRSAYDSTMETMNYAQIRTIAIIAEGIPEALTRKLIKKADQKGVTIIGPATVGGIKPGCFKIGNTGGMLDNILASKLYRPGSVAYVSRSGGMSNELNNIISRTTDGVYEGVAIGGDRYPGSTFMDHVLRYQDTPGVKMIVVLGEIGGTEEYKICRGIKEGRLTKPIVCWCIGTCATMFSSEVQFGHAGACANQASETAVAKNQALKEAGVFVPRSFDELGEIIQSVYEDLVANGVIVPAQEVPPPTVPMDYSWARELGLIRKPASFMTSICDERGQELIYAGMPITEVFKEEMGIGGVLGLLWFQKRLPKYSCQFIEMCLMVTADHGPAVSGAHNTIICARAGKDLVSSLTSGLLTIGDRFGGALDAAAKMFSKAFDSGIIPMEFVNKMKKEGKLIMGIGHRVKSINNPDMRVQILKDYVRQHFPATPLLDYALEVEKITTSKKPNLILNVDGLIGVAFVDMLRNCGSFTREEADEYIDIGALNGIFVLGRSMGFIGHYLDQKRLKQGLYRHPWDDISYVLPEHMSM
In words: Inhibition of human recombinant ATP-citrate lyase. Summed up:
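Recombinant human ACL enzyme assay; values are at least two separate measurements.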

The subject of series [1] is HepG2. In words: Inhibition of total lipid synthesis HepG2 cells assessed as incorporation of [14C]total lipids after 6 hrs. The following applies: Homo sapiens, HepG2, 6 h. Format: functional, cell-based. A digest of the protocol:
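HepG2 cells incubated 6 h after compound addition, with [14C]-alanine present for the final 4 h; label incorporation into total lipid measured.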

Series [2] in a line: Oral bioavailability in mouse at 10 mg/kg. Format: ADME, organism-based. The note with it: in vivo. Summed up:
(§1)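 Mice dosed at 10 mg/kg both iv and po; vehicle 10% ethanol, 45% water, 45% PEG-400. Standard PK parameters derived: oral bioavailability, half-life, Cmax (po), Tmax (po), total body clearance.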

Series [3] can be described thus: Half life in mouse at 10 mg/kg, iv and po. Format: ADME, organism-based. Further details: dose 10 mg/kg, route oral. The note with it: in vivo. Summed up:
as §1

A short description of series [4]: Cmax in mouse at 10 mg/kg, po. The note with it: in vivo. It is filed as ADME, organism-based. Further details: dose 10 mg/kg, route oral. A digest of the protocol: as §1
Series [5] has as its system Mus musculus. In words: Increase in food consumption in high-fat diet C57BL/6 mouse at 10 mg/kg. Format: functional. Summed up:
(§2)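 Eight-week-old C57BL/6 mice (~30 g), five per group. High-fat diet (30% coconut oil, 45% sucrose) admixed with compound to give 10 or 100 mg/kg/day, versus high-fat and normal-chow controls, for 34 days. Food intake and body weight tracked; plasma lipids and fasting glucose assessed weekly. Lipid/glucose changes expressed as % reduction versus high-fat controls at day 29.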

Series [6] deals with Mus musculus. The series is described as follows: Increase in food consumption in normal fat diet C57BL/6 mouse at 10 mg/kg. It is filed as functional.
Series [7] relates to Mus musculus. The series is described as follows: Reduction of cholesterol level in high-fat diet C57BL/6 mouse at 10 mg/kg. It is filed as functional. Further details: scale not given: the % may be the effect or the level left. A digest of the protocol: as §2
In series [8] the test system is Mus musculus. The series is described as follows: Reduction of cholesterol level in high-fat diet C57BL/6 mouse at 100 mg/kg. It is filed as functional. Set-up: scale not given: the % may be the effect or the level left. Summed up:
as §2

The subject of series [9] is Mus musculus. In words: Reduction of triglycerides in high-fat diet C57BL/6 mouse at 10 mg/kg. Format: functional. Set-up: scale not given: the % may be the effect or the level left. A digest of the protocol: as §2
Series [10] has as its system Mus musculus. The series is described as follows: Reduction of triglycerides in high-fat diet C57BL/6 mouse at 100 mg/kg. It is filed as functional. Further details: scale not given: the % may be the effect or the level left. A digest of the protocol:
as §2

The subject of series [11] is Mus musculus. In words: Reduction of fasting plasma glucose level in C57BL/6 mouse at 10 mg/kg. Format: functional. Set-up: scale not given: the % may be the effect or the level left. Summed up:
as §2

Series [12] concerns Mus musculus. The series is described as follows: Reduction of fasting plasma glucose level in C57BL/6 mouse at 100 mg/kg. Format: functional. Further details: scale not given: the % may be the effect or the level left. A digest of the protocol:
as §2

For series [13], the system named is Mus musculus. In words: Reduction of body weight gain in high-fat diet C57BL/6 mouse at 10 mg/kg after 29 days. Further details: scale not given: the % may be the effect or the level left. Format: functional. A digest of the protocol: as §2
The test system of series [14] is Mus musculus. The series is described as follows: Reduction of body weight gain in high-fat diet C57BL/6 mouse at 100 mg/kg after 29 days. Format: functional. Set-up: scale not given: the % may be the effect or the level left. A digest of the protocol: as §2
A further series addresses Acetyl-CoA carboxylase 2 (Homo sapiens, UniProt O00763). In words: Inhibition of human ACC2.
For another series, the target named is Acetyl-CoA carboxylase 1 (Homo sapiens, UniProt Q13085). The series is described as follows: Inhibition of human ACC1.
A short description of series [15]: Tmax in mouse at 10 mg/kg, po. The note with it: in vivo.
The subject of series [16] is HepG2. The series is described as follows: Cytotoxicity against HepG2 cells upto 50 uM by Alamar blue assay. The following applies: Homo sapiens. For orientation: The colour change of resazurin is a common sign of viable cells or microbes.
Series [17] deals with Mus musculus. In words: Reduction of fat in high-fat diet C57BL/6 mouse at 10 mg/kg after 34 days. Set-up: scale not given: the % may be the effect or the level left.
Series [18] has as its system Mus musculus. The series is described as follows: Reduction of fat in high-fat diet C57BL/6 mouse at 100 mg/kg after 34 days. Further details: scale not given: the % may be the effect or the level left.

pIC50: −log10 of the molar value.

Chain of Acetyl-CoA carboxylase 2 (O00763 whole entry): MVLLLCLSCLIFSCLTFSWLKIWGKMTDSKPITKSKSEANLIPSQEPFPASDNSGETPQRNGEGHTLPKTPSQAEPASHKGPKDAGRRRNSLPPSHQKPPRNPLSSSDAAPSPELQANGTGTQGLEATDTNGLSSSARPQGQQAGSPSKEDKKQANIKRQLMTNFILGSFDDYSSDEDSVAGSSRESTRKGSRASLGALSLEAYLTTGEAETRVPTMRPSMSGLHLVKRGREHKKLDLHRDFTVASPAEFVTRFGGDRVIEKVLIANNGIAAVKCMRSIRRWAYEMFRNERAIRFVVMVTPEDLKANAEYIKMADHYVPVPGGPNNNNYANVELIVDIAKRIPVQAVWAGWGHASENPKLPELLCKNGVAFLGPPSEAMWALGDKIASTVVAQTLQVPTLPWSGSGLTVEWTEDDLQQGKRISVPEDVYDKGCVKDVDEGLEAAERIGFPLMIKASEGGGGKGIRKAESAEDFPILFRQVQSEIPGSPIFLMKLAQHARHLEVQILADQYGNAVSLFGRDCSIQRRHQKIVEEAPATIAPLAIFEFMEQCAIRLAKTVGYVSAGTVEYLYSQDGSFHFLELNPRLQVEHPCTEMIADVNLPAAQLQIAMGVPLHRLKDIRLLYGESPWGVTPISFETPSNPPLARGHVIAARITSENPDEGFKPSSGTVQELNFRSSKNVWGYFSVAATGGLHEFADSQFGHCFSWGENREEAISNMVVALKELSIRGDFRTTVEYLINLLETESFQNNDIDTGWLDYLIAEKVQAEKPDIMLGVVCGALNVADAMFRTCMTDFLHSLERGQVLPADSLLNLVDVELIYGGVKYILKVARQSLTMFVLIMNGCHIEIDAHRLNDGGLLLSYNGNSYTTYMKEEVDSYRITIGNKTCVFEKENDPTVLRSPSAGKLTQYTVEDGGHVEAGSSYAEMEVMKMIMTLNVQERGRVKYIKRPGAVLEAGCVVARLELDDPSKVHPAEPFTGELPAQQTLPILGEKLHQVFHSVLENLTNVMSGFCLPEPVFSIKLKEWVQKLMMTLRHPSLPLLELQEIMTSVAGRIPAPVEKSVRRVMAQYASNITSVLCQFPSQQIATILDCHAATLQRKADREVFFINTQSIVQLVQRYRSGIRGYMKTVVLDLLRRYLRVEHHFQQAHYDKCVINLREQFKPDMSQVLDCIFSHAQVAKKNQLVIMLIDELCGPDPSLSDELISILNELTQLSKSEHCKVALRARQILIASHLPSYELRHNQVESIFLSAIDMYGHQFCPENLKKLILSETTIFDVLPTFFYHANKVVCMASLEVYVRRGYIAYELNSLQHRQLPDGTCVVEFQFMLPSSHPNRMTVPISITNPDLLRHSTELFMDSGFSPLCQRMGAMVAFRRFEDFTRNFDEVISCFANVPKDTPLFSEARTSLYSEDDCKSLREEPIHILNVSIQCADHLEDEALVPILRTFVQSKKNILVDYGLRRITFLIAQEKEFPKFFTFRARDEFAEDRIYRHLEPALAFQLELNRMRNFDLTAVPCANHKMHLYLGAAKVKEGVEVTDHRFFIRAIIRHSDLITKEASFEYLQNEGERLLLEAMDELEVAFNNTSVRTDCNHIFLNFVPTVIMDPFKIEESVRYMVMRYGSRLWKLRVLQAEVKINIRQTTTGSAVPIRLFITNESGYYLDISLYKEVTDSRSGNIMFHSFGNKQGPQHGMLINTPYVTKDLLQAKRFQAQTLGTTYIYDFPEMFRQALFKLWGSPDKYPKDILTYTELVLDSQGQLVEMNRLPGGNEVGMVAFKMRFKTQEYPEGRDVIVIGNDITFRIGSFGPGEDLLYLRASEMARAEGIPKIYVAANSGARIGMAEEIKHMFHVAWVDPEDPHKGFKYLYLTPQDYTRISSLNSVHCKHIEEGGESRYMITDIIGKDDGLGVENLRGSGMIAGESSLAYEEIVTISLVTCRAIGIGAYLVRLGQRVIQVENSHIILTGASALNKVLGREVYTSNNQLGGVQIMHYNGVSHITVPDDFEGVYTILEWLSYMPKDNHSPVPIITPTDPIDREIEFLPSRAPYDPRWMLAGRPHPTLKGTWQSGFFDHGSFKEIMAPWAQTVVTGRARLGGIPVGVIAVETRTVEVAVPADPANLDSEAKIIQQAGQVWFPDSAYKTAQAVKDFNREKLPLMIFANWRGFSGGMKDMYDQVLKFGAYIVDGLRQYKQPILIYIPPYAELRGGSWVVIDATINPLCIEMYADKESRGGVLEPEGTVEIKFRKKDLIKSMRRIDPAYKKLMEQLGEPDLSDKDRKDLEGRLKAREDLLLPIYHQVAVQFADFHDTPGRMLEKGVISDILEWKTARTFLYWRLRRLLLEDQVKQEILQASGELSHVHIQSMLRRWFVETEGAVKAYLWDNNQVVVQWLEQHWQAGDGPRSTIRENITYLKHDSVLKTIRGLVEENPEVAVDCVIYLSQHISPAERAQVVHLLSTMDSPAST

Consider `O=C(O)C[C@@](O)(C(=O)O)[C@H](O)C(=O)O`, for which the pIC50 on ATP-citrate synthase is 6.82.

In the case of `O=S(=O)(Nc1cccc(Oc2ccccc2)c1)c1cc(Cl)cc(Cl)c1O`, the negative-log IC50 (pIC50) at ATP-citrate synthase was 5.09.

For `O=C(OC/C=C\c1ccccc1)c1ccccc1NS(=O)(=O)c1cc(Cl)cc(Cl)c1O`, the pIC50 on ATP-citrate synthase is 6.47.

Turning to `O=S(=O)(Nc1cc(Cl)cc(Cl)c1)c1cc(Cl)cc(Cl)c1O`, the negative logarithm of the IC50 (pIC50) at ATP-citrate synthase is 5.64.

Take `CC(C)(C)c1ccc(C(C)(C)C)c(NS(=O)(=O)c2cc(Cl)cc(Cl)c2O)c1`: the negative logarithm of the IC50 (pIC50) at ATP-citrate synthase is 5.25.

On to `CCCCCCc1ccc(NS(=O)(=O)c2cc(Cl)cc(Cl)c2O)cc1`, for which the negative logarithm of the IC50 (pIC50) at ATP-citrate synthase was 5.16.

As to `O=S(=O)(Nc1c(-c2ccccc2)cc(-c2ccccc2)cc1-c1ccccc1)c1cc(Cl)cc(Cl)c1O`, the pIC50 on ATP-citrate synthase is 6.72.

For `O=C(O)C[C@@](O)(C[C@H](O)CCCCCCc1ccc(Cl)cc1Cl)C(=O)O`, the pIC50 on ATP-citrate synthase was 5.68.

`COc1ccc(-c2ccccc2)cc1NS(=O)(=O)c1cc(Cl)cc(Cl)c1O`: the pIC50 was 6.89 on ATP-citrate synthase, 5.10 in the series on HepG2 [1], 4.92 against Acetyl-CoA carboxylase 2 and 5.22 against Acetyl-CoA carboxylase 1. In series [2], this compound had a bioavailability of 55%. For the same compound, in series [3], the half-life was 2.1 h. Moreover, the Cmax in series [4] amounted to 13 µM. In addition, the Activity in the series with Mus musculus [5] is on record as 3.2 g/day; with Mus musculus [6], 4 g/day; with Mus musculus [7], -9%; in the series with Mus musculus [8], -19%; in the series on Mus musculus [9], -26%; with Mus musculus [10], -26%. For the same compound, the Activity in the series with Mus musculus [11] is -48%; in the series with Mus musculus [12], -32%; with Mus musculus [13], 7.2%; in the series with Mus musculus [14], 3%; in the series with HepG2 [16], “Not toxic”; in the series on Mus musculus [17], 12.9%. The Activity in the series on Mus musculus [18] is 7.3%. The Tmax in series [15] was 0.5 h.

With `CC(C)(C)c1cc(NS(=O)(=O)c2cc(Cl)cc(Cl)c2O)cc(C(C)(C)C)c1`, on ATP-citrate synthase, the negative-log IC50 (pIC50) was 5.96.

Take `CC1CCC(C(C)C)C(OC(=O)c2ccccc2NS(=O)(=O)c2cc(Cl)cc(Cl)c2O)C1` (stereo not drawn): the pIC50 on ATP-citrate synthase was 6.43.

On to `CC(=O)N(C)c1ccc(NS(=O)(=O)c2cc(Cl)cc(Cl)c2O)cc1`, for which, at ATP-citrate synthase, the pIC50 is 4.96.

`O=S(=O)(Nc1cc(F)cc(F)c1)c1cc(Cl)cc(Cl)c1O`: at ATP-citrate synthase, the pIC50 is 5.12.

What is called pIC50 is −log10 of the IC50, conventionally taken in molar units. Broadly, the bioavailability is dose-corrected exposure relative to a reference, in per cent. For orientation: half-life means the time needed for the level to fall by half in the phase considered. Broadly, the Cmax is the peak of the concentration-time curve. The Tmax is the time from dosing to the highest level.
